According to ChEMBL document CHEMBL1150387, “Development and experimental validation of a docking strategy for the generation of kinase-targeted libraries” (J Med Chem, 2008):

Legend:
[1] = target: Vascular endothelial growth factor receptor 1 (Homo sapiens) (UniProt P17948); assay: Inhibition of FLT1 at 10 uM by HTRF assay relative to control
Outline: (§1)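 HTRF kinase assay, one panel of kinases. Inhibitor stock 50 µM in 100% DMSO; tested at 10 µM. ATP and substrate at final levels near Km. Final buffer: 50 mM Hepes/NaOH pH 7.4, 40 µM Na3VO4, 0.005% Tween-20, 1 mM DTT, MnCl2 or MgCl2 at kinase-dependent levels. Started by adding ATP/substrate. Reaction run at room temperature, time varied by kinase. Detection mix in 50 mM Hepes pH 7.4, 0.1% BSA, 150 mM KF, incubated ≥1 h at room temperature. Activity expressed as % of uninhibited control; n=2.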

[2] = target: Platelet-derived growth factor receptor beta (Homo sapiens) (UniProt P09619); assay: Inhibition of PDGFRbeta at 10 uM by HTRF assay relative to control; outline: as §1
Sequence of Platelet-derived growth factor receptor beta (Homo sapiens) (P09619 whole entry): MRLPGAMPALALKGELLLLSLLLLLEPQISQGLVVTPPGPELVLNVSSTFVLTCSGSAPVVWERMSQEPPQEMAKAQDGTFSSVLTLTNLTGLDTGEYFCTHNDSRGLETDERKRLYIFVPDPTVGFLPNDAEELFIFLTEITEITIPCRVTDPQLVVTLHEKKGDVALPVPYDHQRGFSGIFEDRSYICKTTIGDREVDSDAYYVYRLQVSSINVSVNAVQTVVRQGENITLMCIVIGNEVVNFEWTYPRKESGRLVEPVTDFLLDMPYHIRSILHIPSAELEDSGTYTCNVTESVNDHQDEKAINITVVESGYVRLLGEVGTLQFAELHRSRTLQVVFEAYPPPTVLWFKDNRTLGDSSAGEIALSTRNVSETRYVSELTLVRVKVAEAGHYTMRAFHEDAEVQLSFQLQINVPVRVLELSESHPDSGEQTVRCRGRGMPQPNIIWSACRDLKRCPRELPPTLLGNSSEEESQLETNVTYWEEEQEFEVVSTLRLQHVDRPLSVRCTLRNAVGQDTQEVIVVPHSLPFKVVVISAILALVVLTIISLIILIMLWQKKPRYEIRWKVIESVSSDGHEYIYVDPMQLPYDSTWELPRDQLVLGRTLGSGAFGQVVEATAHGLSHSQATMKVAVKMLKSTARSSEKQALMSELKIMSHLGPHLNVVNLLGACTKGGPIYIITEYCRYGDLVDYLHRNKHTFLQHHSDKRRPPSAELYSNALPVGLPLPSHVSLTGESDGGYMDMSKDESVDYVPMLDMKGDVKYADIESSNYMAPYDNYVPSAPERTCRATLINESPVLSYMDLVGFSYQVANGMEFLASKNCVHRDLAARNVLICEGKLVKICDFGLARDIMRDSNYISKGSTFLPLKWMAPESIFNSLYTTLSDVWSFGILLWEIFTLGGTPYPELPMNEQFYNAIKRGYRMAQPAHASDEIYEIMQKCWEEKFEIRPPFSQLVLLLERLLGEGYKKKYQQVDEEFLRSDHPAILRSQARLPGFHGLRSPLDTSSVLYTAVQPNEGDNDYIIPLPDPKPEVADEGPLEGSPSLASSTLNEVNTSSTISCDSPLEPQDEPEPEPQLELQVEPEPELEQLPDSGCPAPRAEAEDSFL

[3] = target: MAP kinase-activated protein kinase 2 (Homo sapiens) (UniProt P49137); assay: Inhibition of MAPKAPK2 at 10 uM by HTRF assay relative to control; outline: as §1
Sequence of MAP kinase-activated protein kinase 2 (Homo sapiens) (P49137 whole entry, looked up): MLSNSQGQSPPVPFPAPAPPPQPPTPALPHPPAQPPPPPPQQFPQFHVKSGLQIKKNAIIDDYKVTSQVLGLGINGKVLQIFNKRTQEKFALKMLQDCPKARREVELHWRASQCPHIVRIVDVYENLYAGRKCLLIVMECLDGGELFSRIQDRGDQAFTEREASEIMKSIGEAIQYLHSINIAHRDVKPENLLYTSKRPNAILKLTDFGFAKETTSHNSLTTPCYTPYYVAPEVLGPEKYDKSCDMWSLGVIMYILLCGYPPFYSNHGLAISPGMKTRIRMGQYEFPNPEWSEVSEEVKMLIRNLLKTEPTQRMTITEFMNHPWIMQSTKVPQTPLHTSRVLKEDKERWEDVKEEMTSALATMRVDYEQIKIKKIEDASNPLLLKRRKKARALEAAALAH

[4] = target: 3-phosphoinositide-dependent protein kinase 1 (Homo sapiens) (UniProt O15530); assay: Inhibition of PDK1 at 10 uM by HTRF assay relative to control
Sequence of 3-phosphoinositide-dependent protein kinase 1 (Homo sapiens) (O15530 whole entry, looked up): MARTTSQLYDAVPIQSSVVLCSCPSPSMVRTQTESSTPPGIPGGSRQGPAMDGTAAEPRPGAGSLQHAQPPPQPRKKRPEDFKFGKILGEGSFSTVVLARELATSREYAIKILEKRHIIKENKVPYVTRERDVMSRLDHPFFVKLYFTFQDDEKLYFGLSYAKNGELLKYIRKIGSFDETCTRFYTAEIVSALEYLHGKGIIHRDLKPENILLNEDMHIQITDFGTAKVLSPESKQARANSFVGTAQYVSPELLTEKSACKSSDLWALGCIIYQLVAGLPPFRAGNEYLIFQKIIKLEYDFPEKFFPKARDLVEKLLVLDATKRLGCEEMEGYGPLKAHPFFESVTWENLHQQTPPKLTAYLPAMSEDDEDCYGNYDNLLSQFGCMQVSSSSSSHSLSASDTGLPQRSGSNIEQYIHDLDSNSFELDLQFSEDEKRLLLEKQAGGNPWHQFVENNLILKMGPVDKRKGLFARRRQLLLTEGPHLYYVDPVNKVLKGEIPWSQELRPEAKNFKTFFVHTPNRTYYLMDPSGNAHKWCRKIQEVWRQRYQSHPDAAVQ

[5] = target: Tyrosine-protein kinase Lck (Homo sapiens) (UniProt P06239); assay: Inhibition of Lck at 10 uM by HTRF assay relative to control; outline: as §1
Sequence of Tyrosine-protein kinase Lck (Homo sapiens) (P06239 2-509 limits assumed): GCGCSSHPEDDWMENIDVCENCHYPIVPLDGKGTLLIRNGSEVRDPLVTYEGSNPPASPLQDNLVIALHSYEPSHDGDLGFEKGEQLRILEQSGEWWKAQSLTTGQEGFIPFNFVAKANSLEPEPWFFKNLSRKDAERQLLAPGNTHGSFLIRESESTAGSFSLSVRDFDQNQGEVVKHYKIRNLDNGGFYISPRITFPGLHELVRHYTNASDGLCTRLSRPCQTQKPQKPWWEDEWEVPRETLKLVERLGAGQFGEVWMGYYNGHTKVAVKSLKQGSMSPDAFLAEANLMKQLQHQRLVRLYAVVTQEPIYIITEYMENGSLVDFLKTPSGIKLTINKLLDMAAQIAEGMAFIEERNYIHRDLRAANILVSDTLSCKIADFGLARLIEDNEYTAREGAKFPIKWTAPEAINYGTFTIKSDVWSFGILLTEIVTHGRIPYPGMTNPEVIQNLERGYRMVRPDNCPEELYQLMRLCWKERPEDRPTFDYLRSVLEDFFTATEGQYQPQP

[6] = target: Cyclin-dependent kinase 2 (Homo sapiens) (UniProt P24941); assay: Inhibition of CDK2 at 10 uM by HTRF assay relative to control; outline: as §1
[7] = target: Fibroblast growth factor receptor 1 (Homo sapiens) (UniProt P11362); assay: Inhibition of FGFR1 at 10 uM by HTRF assay relative to control; outline: as §1
Sequence of Fibroblast growth factor receptor 1 (Homo sapiens) (P11362 22-822 limits assumed): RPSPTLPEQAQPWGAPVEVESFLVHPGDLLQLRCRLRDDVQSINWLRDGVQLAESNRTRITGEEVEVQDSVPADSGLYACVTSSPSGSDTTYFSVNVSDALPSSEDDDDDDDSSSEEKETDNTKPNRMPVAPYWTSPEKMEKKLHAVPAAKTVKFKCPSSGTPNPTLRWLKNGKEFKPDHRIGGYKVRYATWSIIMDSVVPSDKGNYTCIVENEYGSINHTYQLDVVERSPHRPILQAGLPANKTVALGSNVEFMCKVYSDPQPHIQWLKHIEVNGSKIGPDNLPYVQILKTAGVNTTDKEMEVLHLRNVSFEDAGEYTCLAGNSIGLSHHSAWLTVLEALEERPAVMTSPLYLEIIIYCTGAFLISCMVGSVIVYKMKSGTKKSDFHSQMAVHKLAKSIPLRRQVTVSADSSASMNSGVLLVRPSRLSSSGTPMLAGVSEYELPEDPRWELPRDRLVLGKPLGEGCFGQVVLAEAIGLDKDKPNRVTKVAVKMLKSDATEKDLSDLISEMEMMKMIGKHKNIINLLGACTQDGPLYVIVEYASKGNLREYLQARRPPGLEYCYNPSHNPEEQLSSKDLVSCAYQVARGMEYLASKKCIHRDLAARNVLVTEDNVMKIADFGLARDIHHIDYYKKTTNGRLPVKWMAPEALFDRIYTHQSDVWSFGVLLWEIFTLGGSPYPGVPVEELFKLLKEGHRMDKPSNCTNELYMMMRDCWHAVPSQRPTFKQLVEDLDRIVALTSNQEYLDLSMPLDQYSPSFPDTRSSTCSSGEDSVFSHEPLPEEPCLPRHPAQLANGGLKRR

[8] = target: RAC-alpha serine/threonine-protein kinase (Homo sapiens) (UniProt P31749); assay: Inhibition of AKT1/PKBalpha at 10 uM by HTRF assay relative to control; outline: as §1
[9] = target: T1, Tyrosine-protein kinase JAK3 (Homo sapiens) (UniProt P52333); assay: Inhibition of JAK3 at 10 uM by HTRF assay relative to control; outline: as §1
T1 sequence (whole entry): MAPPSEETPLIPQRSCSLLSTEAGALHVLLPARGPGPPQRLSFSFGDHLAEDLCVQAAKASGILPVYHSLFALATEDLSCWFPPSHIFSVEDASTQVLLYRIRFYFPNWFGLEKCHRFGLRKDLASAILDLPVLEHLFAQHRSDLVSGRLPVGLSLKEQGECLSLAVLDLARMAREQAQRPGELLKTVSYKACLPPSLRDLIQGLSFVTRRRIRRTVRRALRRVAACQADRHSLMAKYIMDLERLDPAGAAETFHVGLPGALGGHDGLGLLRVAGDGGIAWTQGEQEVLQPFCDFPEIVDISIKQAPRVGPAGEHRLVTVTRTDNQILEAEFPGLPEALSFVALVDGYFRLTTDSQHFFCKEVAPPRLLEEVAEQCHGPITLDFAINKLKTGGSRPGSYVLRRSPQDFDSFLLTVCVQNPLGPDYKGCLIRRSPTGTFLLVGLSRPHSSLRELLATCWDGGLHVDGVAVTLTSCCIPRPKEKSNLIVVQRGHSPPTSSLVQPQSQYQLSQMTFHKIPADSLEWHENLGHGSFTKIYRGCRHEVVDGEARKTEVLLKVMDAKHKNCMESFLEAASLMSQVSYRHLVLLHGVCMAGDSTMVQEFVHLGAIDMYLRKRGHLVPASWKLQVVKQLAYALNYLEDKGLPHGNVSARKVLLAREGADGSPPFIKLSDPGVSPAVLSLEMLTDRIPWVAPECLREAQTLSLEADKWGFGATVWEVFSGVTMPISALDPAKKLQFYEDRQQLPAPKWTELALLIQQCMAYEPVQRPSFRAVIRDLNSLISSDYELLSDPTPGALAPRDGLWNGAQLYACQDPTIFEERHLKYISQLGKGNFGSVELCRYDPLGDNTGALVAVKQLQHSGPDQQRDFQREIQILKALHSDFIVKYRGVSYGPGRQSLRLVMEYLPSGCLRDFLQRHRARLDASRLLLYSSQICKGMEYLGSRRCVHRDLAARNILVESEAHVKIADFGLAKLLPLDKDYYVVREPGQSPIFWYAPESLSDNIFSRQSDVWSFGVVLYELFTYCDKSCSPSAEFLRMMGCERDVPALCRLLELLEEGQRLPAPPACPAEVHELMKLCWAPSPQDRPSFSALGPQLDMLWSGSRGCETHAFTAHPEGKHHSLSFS

[10] = target: Vascular endothelial growth factor receptor 2 (Homo sapiens) (UniProt P35968); assay: Inhibition of KDR at 10 uM by HTRF assay relative to control; outline: as §1
[11] = target: Calcium/calmodulin-dependent protein kinase type II subunit alpha (Homo sapiens) (UniProt Q9UQM7); assay: Inhibition of CaMK2alpha at 10 uM by HTRF assay relative to control; outline: as §1
[12] = target: Focal adhesion kinase 1 (Homo sapiens) (UniProt Q05397); assay: Inhibition of FAK at 10 uM by HTRF assay relative to control; outline: as §1

Sequence of Vascular endothelial growth factor receptor 1 (Homo sapiens) (P17948 whole entry): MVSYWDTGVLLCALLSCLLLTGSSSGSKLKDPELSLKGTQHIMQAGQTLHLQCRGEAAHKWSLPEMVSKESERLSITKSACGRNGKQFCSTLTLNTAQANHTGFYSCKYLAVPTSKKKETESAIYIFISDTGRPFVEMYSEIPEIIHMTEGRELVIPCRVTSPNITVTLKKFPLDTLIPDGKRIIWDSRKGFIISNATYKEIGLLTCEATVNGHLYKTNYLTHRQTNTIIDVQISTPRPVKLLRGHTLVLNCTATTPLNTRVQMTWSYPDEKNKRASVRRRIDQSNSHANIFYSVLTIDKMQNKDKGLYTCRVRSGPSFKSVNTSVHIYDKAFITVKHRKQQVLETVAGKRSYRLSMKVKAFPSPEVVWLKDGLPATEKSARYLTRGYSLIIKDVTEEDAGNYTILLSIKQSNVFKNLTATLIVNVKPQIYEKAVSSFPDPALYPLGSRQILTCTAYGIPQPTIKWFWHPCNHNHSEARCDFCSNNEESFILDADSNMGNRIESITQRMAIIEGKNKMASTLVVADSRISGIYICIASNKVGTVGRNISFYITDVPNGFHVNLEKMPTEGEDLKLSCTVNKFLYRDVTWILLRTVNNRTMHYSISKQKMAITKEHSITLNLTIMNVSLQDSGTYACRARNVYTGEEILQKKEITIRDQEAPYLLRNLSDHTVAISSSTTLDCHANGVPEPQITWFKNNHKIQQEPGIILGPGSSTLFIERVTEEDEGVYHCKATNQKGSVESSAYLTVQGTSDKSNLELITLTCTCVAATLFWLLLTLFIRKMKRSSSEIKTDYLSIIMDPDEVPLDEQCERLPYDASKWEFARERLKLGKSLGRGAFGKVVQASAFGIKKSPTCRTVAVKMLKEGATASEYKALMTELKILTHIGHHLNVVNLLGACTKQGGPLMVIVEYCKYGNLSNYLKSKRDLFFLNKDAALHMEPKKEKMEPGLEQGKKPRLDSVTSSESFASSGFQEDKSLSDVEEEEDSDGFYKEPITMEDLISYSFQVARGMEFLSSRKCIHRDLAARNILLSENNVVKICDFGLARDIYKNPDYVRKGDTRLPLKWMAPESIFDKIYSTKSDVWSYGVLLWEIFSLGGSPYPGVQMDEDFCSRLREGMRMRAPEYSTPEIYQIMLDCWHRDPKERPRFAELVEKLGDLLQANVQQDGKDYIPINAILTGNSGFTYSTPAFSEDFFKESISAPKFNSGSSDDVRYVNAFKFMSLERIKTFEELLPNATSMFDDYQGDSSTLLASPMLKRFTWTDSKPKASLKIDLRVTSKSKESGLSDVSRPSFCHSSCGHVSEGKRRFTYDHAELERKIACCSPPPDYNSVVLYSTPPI

| SMILES | inhibition [1] [%] | inhibition [2] [%] | inhibition [3] [%] | inhibition [4] [%] | inhibition [5] [%] | inhibition [6] [%] | inhibition [7] [%] | inhibition [8] [%] | inhibition [9] [%] | inhibition [10] [%] | inhibition [11] [%] | inhibition [12] [%] |
| --- | --- | --- | --- | --- | --- | --- | --- | --- | --- | --- | --- | --- |
| Cc1cccc(N(C)c2cc(Nc3cccc(C(=O)N4CCCC5CCCCC54)c3)ncn2)c1 (centres undefined) | 8 | 5 | 0 | 0 | 0 | 4 | 0 | 6 | 0 | 0 | 0 | 8 |
| Nc1nc(Nc2ccccc2)cc(N2CCC(C(=O)NCCc3ccccn3)CC2)n1 | 0 | 0 | 0 | 0 | 0 | 17 | 0 | 0 | 0 | 1 | 0 | 1 |
| Cc1cccc(Oc2ccnc(N3CCC[C@H]3C(=O)NCCCn3ccnc3)n2)c1 | 0 | 7 | 2 | 1 | 0 | 3 | 1 | 0 | 7 | 11 | 0 | 4 |
| CN(CCc1ccccn1)C(=O)c1cccc(Nc2nccc(Nc3ccc4ncsc4c3)n2)c1 | 72 | 91 | 1 | 0 | 37 | 12 | 80 | 0 | 28 | 95 | 0 | 78 |
| CN(C)c1ccc(C(=O)N2CCN(c3ncnc4c3CN(Cc3ccccc3)CC4)CC2)c2ccccc12 | 0 | 4 | 3 | 0 | 0 | 5 | 19 | 4 | 7 | 3 | 0 | 0 |
| Cc1cccc(N(C)c2cc(N3CCN(C(=O)Cc4c[nH]c5ccccc45)CC3)ncn2)c1 | 0 | 1 | 0 | 3 | 0 | 10 | 5 | 0 | 0 | 3 | 0 | 5 |
| Cc1cccc(N(C)c2cc(Nc3ccc(CC(=O)Nc4ccc5ncsc5c4)cc3)ncn2)c1 | 22 | 48 | 3 | 1 | 0 | 4 | 19 | 0 | 12 | 40 | 0 | 15 |
| CN(CCc1ccccn1)C(=O)[C@@H]1CCCN1c1nccc(Nc2ccccc2)n1 | 0 | 5 | 0 | 0 | 0 | 5 | 0 | 1 | 0 | 2 | 1 | 2 |
| Nc1nc(N2CCOCC2)cc(N2CCC(C(=O)NCCc3ccc(O)cc3)CC2)n1 | 0 | 0 | 0 | 0 | 0 | 5 | 15 | 2 | 0 | 7 | 0 | 3 |
| CN(CCCn1ccnc1)C(=O)[C@@H]1CCCN1c1nccc(Nc2ccccc2)n1 | 4 | 11 | 2 | 1 | 0 | 24 | 0 | 0 | 0 | 3 | 0 | 10 |
| COC[C@@H]1CCCN1C(=O)[C@@H]1CCCN1c1nccc(Nc2ccccc2)n1 | 1 | 8 | 1 | 1 | 0 | 0 | 0 | 0 | 1 | 4 | 0 | 0 |
| Cc1cccc(N(C)c2cc(Nc3cccc(C(=O)NCc4ccc(N(C)C)cc4)c3)ncn2)c1 | 21 | 13 | 0 | 0 | 0 | 1 | 3 | 0 | 11 | 0 | 0 | 9 |
| Cc1cccc(Nc2nccc3c2CN(C(=O)c2cc(C)n(C)c2C)CC3)c1 | 0 | 5 | 0 | 0 | 0 | 8 | 0 | 0 | 0 | 0 | 0 | 1 |
| O=C(NCCc1ccc(O)cc1)c1cccc(Nc2nccc(Nc3ccc4ncsc4c3)n2)c1 | 42 | 89 | 2 | 0 | 1 | 8 | 52 | 0 | 11 | 43 | 0 | 78 |
| COc1cccc(Nc2cc(N3CCC[C@H]3C(=O)NCCN3CCCCC3)nc(N)n2)c1 | 13 | 8 | 0 | 0 | 0 | 12 | 0 | 2 | 0 | 5 | 0 | 4 |
| CN(C)CC(C)(C)CNC(=O)c1cccc(Nc2nccc(Nc3ccc4ncsc4c3)n2)c1 | 39 | 99 | 0 | 0 | 100 | 24 | 86 | 0 | 91 | 89 | 34 | 97 |
| Cc1cc(C(=O)N2CCN(c3ncnc4c3CN(Cc3ccccc3)CC4)CC2)c(C)n1C | 0 | 5 | 0 | 0 | 0 | 3 | 0 | 0 | 0 | 0 | 0 | 0 |
| O=C(NC[C@@H]1CCCO1)c1cccc(Nc2nccc(Nc3ccc4ncsc4c3)n2)c1 | 87 | 98 | 1 | 3 | 84 | 38 | 95 | 0 | 84 | 95 | 0 | 99 |
| Clc1ccc2sc(CN3CCN(c4ncnc5c4CN(Cc4ccccc4)CC5)CC3)cc2c1 | 0 | 5 | 1 | 3 | 0 | 16 | 6 | 2 | 0 | 11 | 0 | 1 |
| O=C(NCc1ccncc1)c1cccc(Nc2cc(Nc3cccc(Br)c3)ncn2)c1 | 32 | 26 | 0 | 4 | 32 | 15 | 0 | 0 | 0 | 22 | 0 | 12 |
| COc1cccc(Nc2cc(Nc3cccc(C(=O)N(C)CCc4ccccn4)c3)nc(N)n2)c1 | 15 | 3 | 0 | 4 | 0 | 1 | 7 | 1 | 18 | 7 | 0 | 11 |
| Cc1cccc(N(C)c2cc(Nc3cccc(C(=O)N(C)CCc4ccccn4)c3)ncn2)c1 | 3 | 23 | 0 | 0 | 10 | 21 | 30 | 2 | 7 | 31 | 0 | 6 |
